Experimental data: ChEMBL document CHEMBL1154198, “Chemical genetics of Plasmodium falciparum” (Nature, 2010)

How the values were obtained:
Plasmodium falciparum [1] = experiment: ST_JUDE: Cytotoxicity against Plasmodium falciparum V1/S; type: functional, organism-based
Plasmodium falciparum [2] = experiment: ST_JUDE: Cytotoxicity against Plasmodium falciparum 3D7; type: functional, organism-based
Method in brief: (§1)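 Asexual P. falciparum grown in human erythrocytes, exposed to compounds for 72 h, and growth read as the DNA quantity in treated versus control cultures. Dose-response run at 12 concentrations from 10 μM to 5 nM.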

[3] = ST_JUDE: Cytotoxicity using luciferase to measure ATP as an indicator of the viability of human Burkitt''s lymphoma lymphoblast cells (Raji); type: toxicity, cell-based
Plasmodium falciparum [4] = experiment: ST_JUDE: Plasmodium falciparum K1 EC50 (uM) as measured by SYBR green dye; type: functional, organism-based
Plasmodium falciparum [5] = experiment: ST_JUDE: Cytotoxicity against Plasmodium falciparum W2; type: functional, organism-based
Plasmodium falciparum [6] = experiment: ST_JUDE: Cytotoxicity against Plasmodium falciparum D10 transfected with yeast DHOD; type: functional, organism-based
Toxoplasma gondii = experiment: ST_JUDE: Growth inhibition of to Toxoplasma gondii, in human U-2OS cells, as measured by luciferase.; type: functional, organism-based; conditions: RH, U2OS
Method in brief: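 T. gondii parasites engineered to express luciferase; drug sensitivity read by luminescence.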

Leishmania major = experiment: ST_JUDE: Cytotoxicity using Alamar Blue to measure viability of Leishmania major; type: functional, organism-based
Method in brief: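 L. major promastigotes; drug susceptibility read with Alamar Blue.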

Plasmodium falciparum [7] = experiment: ST_JUDE: Cytotoxicity against Plasmodium falciparum Dd2; type: functional, organism-based
Plasmodium falciparum [8] = experiment: ST_JUDE: Plasmodium falciparum 3D7 EC50 (uM) as measured by SYBR green dye; type: functional, organism-based
[9] = ST_JUDE: Cytotoxicity using luciferase to measure ATP as an indicator of the viability of human epithelial hepatocellular carcinoma cells (HepG2); type: toxicity, cell-based
[10] = ST_JUDE: Cytotoxicity using luciferase to measure ATP as an indicator of the viability of human epithelial embryonic kidney cells (HEK293); type: toxicity, cell-based
[11] = ST_JUDE: Cytotoxicity using luciferase to measure ATP as an indicator of the viability of human foreskin fibroblast cells (BJ); type: toxicity, cell-based
Trypanosoma brucei = experiment: ST_JUDE: Cytotoxicity using luciferase to measure ATP as an indicator of the viability of Trypanosoma brucei; type: functional, organism-based
Plasmodium falciparum [12] = experiment: ST_JUDE: Cytotoxicity against Plasmodium falciparum K1; type: functional, organism-based; method in brief: as §1
Plasmodium falciparum [13] = experiment: ST_JUDE: Cytotoxicity against Plasmodium falciparum SB-A6; type: functional, organism-based

Compound	EC50 (Plasmodium falciparum [1])	EC50 (Plasmodium falciparum [2])	EC50 [3]	EC50 (Plasmodium falciparum [4])	EC50 (Plasmodium falciparum [5])	EC50 (Plasmodium falciparum [6])	EC50 (Toxoplasma gondii)	EC50 (Leishmania major)	EC50 (Plasmodium falciparum [7])	EC50 (Plasmodium falciparum [8])	EC50 [9]	EC50 [10]	EC50 [11]	EC50 (Trypanosoma brucei)	EC50 (Plasmodium falciparum [12])	EC50 (Plasmodium falciparum [13])
COc1ccc(NC(=O)C2c3ccccc3C(=O)N(CC(C)C)C2c2cccs2)cc1OC (centres undefined)	132 nM	105 nM	> 44000 nM	51.8 nM	49.6 nM	91.3 nM	> 24100 nM	> 18800 nM	123 nM	50.1 nM	> 44000 nM	> 44000 nM	> 44000 nM	6930 nM	110 nM	90 nM
CC(C)(C)C(=O)N1CCN(c2ccc([N+](=O)[O-])c(NC3CC3)c2)CC1	1150 nM	1240 nM	> 43400 nM	642 nM	480 nM	1360 nM	> 23800 nM	> 18600 nM	1050 nM	670 nM	> 43400 nM	> 43400 nM	> 43400 nM	21300 nM	1070 nM	1240 nM
CCN1CCN(Cc2c(O)ccc3c(=O)c(Oc4ccccc4C(C)C)c(C(F)(F)F)oc23)CC1	102 nM	223 nM	> 23300 nM	59.2 nM	41.8 nM	247 nM	> 12800 nM	> 9980 nM	523 nM	226 nM	> 23300 nM	> 23300 nM	> 23300 nM	> 22400 nM	69.6 nM	335 nM
CCc1ccc(S(=O)(=O)NC2=C/C(=N\c3ccccc3)C(=O)c3ccccc32)cc1	404 nM	284 nM	2660 nM	472 nM	484 nM	373 nM	> 16900 nM	> 13200 nM	575 nM	557 nM	4290 nM	5210 nM	5650 nM	1460 nM	276 nM	340 nM
CCOC(=O)C1=C(C)N=c2s/c(=C/c3ccccc3O)c(=O)n2C1c1ccccc1 (centres undefined)	> 9410 nM	317 nM	> 36600 nM	390 nM	2210 nM	486 nM	> 20100 nM	> 15700 nM	2180 nM	> 15000 nM	> 36600 nM	> 36600 nM	> 36600 nM	6970 nM	343 nM	513 nM
CCn1nc(-c2ccc(C(F)(F)F)cc2)nc2c(=O)n(C)c(=O)nc1-2	225 nM	402 nM	> 50100 nM	1370 nM	90.4 nM	613 nM	> 27400 nM	> 21400 nM	4550 nM	779 nM	2870 nM	> 50100 nM	> 50100 nM	> 48000 nM	246 nM	1300 nM
Cn1c(=O)c2c(-c3ccc(C(C)(C)C)cc3)n(-c3cc(Cl)ccc3O)cc2n(C)c1=O	988 nM	> 10200 nM	> 39500 nM	1220 nM	780 nM	982 nM	> 21700 nM	> 16900 nM	1270 nM	1140 nM	> 39500 nM	> 39500 nM	> 39500 nM	6750 nM	> 10200 nM	976 nM
O=C1C(Nc2ccc(Br)cc2)=C(n2nnc3ccccc32)C(=O)c2ccccc21	32.6 nM	60.2 nM	> 24800 nM	21.6 nM	> 6370 nM	59.3 nM	> 13600 nM	> 10600 nM	590 nM	28.2 nM	> 24800 nM	> 24800 nM	> 24800 nM	1310 nM	24.5 nM	80.1 nM
Oc1ccc(Br)cc1CN1CCN(Cc2ccccc2F)CC1	936 nM	2060 nM	> 36100 nM	334 nM	1610 nM	3660 nM	> 19800 nM	> 15500 nM	1790 nM	719 nM	> 36100 nM	> 36100 nM	> 36100 nM	27200 nM	745 nM	2770 nM
CC(C)(C)c1ccc(S(=O)(=O)NC2=C/C(=N\c3ccc(O)cc3)C(=O)c3ccccc32)cc1	687 nM	600 nM	4070 nM	579 nM	385 nM	244 nM	> 18000 nM	> 14000 nM	1030 nM	1080 nM	2180 nM	7990 nM	4620 nM	669 nM	326 nM	304 nM
COc1ccccc1C1CC2=NC(C)=C(C(=O)OC(C)C)C(c3ccc(Cl)cc3)C2=C(O)C1 (centres undefined)	846 nM	1010 nM	> 29900 nM	688 nM	> 7680 nM	780 nM	> 16400 nM	> 12800 nM	1100 nM	1280 nM	> 29900 nM	> 29900 nM	> 29900 nM	680 nM	641 nM	753 nM
CCOC(=O)C1(Cc2cccc(C(F)(F)F)c2)CCN(Cc2ccccc2O)CC1	486 nM	1330 nM	> 41300 nM	57.6 nM	726 nM	743 nM	> 22600 nM	> 17700 nM	345 nM	389 nM	> 41300 nM	> 41300 nM	> 41300 nM	11700 nM	368 nM	858 nM
CCOc1ccc(Nc2nc(NCc3ccccc3)c3ccccc3n2)cc1	1070 nM	1140 nM	8220 nM	1540 nM	> 10200 nM	1070 nM	> 21700 nM	8.8 nM	651 nM	1150 nM	4770 nM	8670 nM	8410 nM	5620 nM	1440 nM	305 nM
Cc1ccc(C)c(N2CCN(Cc3cc(Br)ccc3O)CC2)c1	297 nM	532 nM	> 35600 nM	178 nM	571 nM	579 nM	> 19500 nM	> 15300 nM	427 nM	395 nM	> 35600 nM	> 35600 nM	> 35600 nM	28300 nM	206 nM	716 nM
CCCCOc1ccc(N(C(C)=O)C2=C(N3CCOCC3)C(=O)c3ccccc3C2=O)cc1	36.4 nM	70.8 nM	3820 nM	95.6 nM	930 nM	21.2 nM	> 17100 nM	> 13400 nM	488 nM	98.9 nM	3890 nM	10900 nM	> 31200 nM	4010 nM	66 nM	28.9 nM
CCN(C(C)=O)C1=C(N2CCOCC2)C(=O)c2ccccc2C1=O	514 nM	431 nM	2730 nM	692 nM	> 8340 nM	467 nM	3210 nM	> 13900 nM	380 nM	348 nM	3200 nM	> 32500 nM	8990 nM	5670 nM	439 nM	611 nM
CN1/C(=C/c2cccc[n+]2C)Sc2ccccc21	503 nM	567 nM	4050 nM	389 nM	495 nM	879 nM	> 15500 nM	108 nM	771 nM	540 nM	> 28300 nM	> 28300 nM	> 28300 nM	3950 nM	605 nM	681 nM
CCOc1cc(C2CC(=O)NC3=C2C(=O)CC(c2ccc(OC)cc2)C3)cc(Cl)c1O (centres undefined)	1180 nM	976 nM	> 44400 nM	840 nM	637 nM	1160 nM	> 24300 nM	> 19000 nM	1310 nM	525 nM	> 44400 nM	> 44400 nM	> 44400 nM	> 42600 nM	1040 nM	1230 nM
COc1ccc(NC(=O)C2c3ccccc3C(=O)N(CC(C)C)C2c2cccs2)cc1 (centres undefined)	416 nM	217 nM	> 47700 nM	120 nM	> 12300 nM	329 nM	> 26100 nM	> 20400 nM	255 nM	102 nM	> 47700 nM	> 47700 nM	> 47700 nM	7550 nM	196 nM	370 nM
